Converted amounts (≈) assume the structure as drawn.
Key:
[1] = system: Pseudomonas aeruginosa; test: Antibacterial activity against Pseudomonas aeruginosa ATCC 27853 by microdilution method; type: functional
Summary of the method: (§1)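 Liquid-medium broth microdilution. Strains kept at -70 °C in glycerol Mueller-Hinton broth; fresh subcultures used for each run. Final inoculum (1-5) × 10^5 cfu/mL. MIC taken as the lowest concentration preventing visible growth. MBC taken as the concentration killing ≥99.9% of the initial inoculum, confirmed by subculturing dilutions onto TSA agar at 30 °C for 18-24 h.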

[2] = system: Staphylococcus epidermidis; test: Antibacterial activity against Staphylococcus epidermidis NCIMB 8853 by microdilution method; type: functional; summary of the method: as §1
[3] = system: Staphylococcus aureus; test: Antibacterial activity against Staphylococcus aureus ATCC 29213 by microdilution method; type: functional; summary of the method: as §1
[4] = system: Micrococcus luteus; test: Antibacterial activity against sMicrococcus luteus NCIMB 8166 by microdilution method; type: functional; summary of the method: as §1
[5] = system: Escherichia coli; test: Antibacterial activity against sEscherichia coli ATCC 35218 by microdilution method; type: functional; summary of the method: as §1
[6] = Toxicity against Artemia salina; type: organism-based; conditions: in vivo, read-out: ED50 (the source's name)
Summary of the method: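 Brine shrimp lethality bioassay; the endpoint is death, reported as ED50 in µM.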

Structure (SMILES)	MIC [1] [µg/mL]	MBC [2] [µg/mL]	MIC [2] [µg/mL]	MBC [3] [µg/mL]	MIC [3] [µg/mL]	MBC [4] [µg/mL]	MIC [4] [µg/mL]	MBC [5] [µg/mL]	MIC [5] [µg/mL]	LC50 [6] [µM]
COc1cc(/C=C/C(=O)NC[C@@H](O)c2ccc(O)cc2)ccc1O	> 700	> 700	600 (≈ 1820 µM)	600 (≈ 1820 µM)	200 (≈ 607 µM)	700 (≈ 2130 µM)	400 (≈ 1210 µM)	700 (≈ 2130 µM)	400 (≈ 1210 µM)	–
CCCCCC(O)C(O)/C=C/C(O)CCCCCCCC(=O)O (centres undefined)	> 700	> 700	600 (≈ 1820 µM)	> 700	500 (≈ 1510 µM)	500 (≈ 1510 µM)	400 (≈ 1210 µM)	–	> 700	–
COc1cc(O[C@@H]2O[C@H](CO)[C@@H](O)[C@H](O)[C@H]2O)cc(OC)c1OC	> 700	> 700	600 (≈ 1730 µM)	> 700	700 (≈ 2020 µM)	> 700	500 (≈ 1440 µM)	–	> 700	28.9
C=C[C@](C)(CC/C=C(\C)CO)O[C@@H]1O[C@H](CO)[C@@H](O)[C@H](O)[C@H]1O	> 700	> 700	700 (≈ 2110 µM)	> 700	700 (≈ 2110 µM)	> 700	600 (≈ 1810 µM)	–	> 700	21.8
CC/C=C\CC(O)C(O)/C=C/C(O)CCCCCCCC(=O)O (centres undefined)	> 700	> 700	600 (≈ 1830 µM)	> 700	500 (≈ 1520 µM)	500 (≈ 1520 µM)	400 (≈ 1220 µM)	–	> 700	–
CC(=O)/C=C/[C@@]12O[C@]1(C)C[C@@H](O)[C@H](O[C@@H]1O[C@H](CO)[C@@H](O)[C@H](O)[C@H]1O)C2(C)C	> 700	> 700	600 (≈ 1490 µM)	> 700	700 (≈ 1740 µM)	> 700	500 (≈ 1240 µM)	–	> 700	10.9
COc1cc(/C=C/C(=O)NCCc2ccc(O)cc2)ccc1O [N-TRANS-FERULOYL TYRAMINE]	> 700	–	> 700	> 700	500 (≈ 1600 µM)	> 700	500 (≈ 1600 µM)	–	> 700	–
N#C[C@H](O[C@@H]1O[C@H](CO)[C@@H](O)[C@H](O)[C@H]1O)c1ccc(O)cc1 [TAXIPHYLLIN]	> 700	> 700	500 (≈ 1610 µM)	700 (≈ 2250 µM)	400 (≈ 1280 µM)	500 (≈ 1610 µM)	200 (≈ 642 µM)	> 700	600 (≈ 1930 µM)	0.96
